# Experimental data from different studies.
# Compare with care: the assays were run in different laboratories.
# Target: Serine/threonine-protein kinase 10 (STK10, Homo sapiens, UniProt O94804)
Structure (SMILES),effect on,mode,technique,concentration,endpoint,value
COc1ccc2oc(-c3ccc4nc(N)oc4c3)c/c(=N\c3ccccc3NC(=O)CCN)c2c1,binding,,,1 µM,remaining binding,100%
C=CC(=O)N1CCC[C@@H](n2nc(-c3ccc(Oc4ccccc4)cc3)c3c(N)ncnc32)C1,enzyme activity,inhibitor,,1 µM,inhibition,46%
C#Cc1cc(-c2cc(Nc3nc(N[C@@H](C)c4ccc(F)cn4)ncc3Cl)n[nH]2)ccc1C=O,enzyme activity,inhibitor,,0.2 µM,inhibition,36.5%
C=CC(=O)N1CCC([C@@H]2CCNc3c(C(N)=O)c(-c4ccc(Oc5ccccc5)cc4)nn32)CC1,enzyme activity,inhibitor,,1 µM,inhibition,0%
CN1CCN(C(=O)c2ccc(NC(=O)Nc3ccc(N(C)c4ccnc(Nc5ccc(CS(C)(=O)=O)cc5)n4)cc3)cc2)CC1,binding,,competition with immobilised ligand,1 µM,remaining binding,0.4%
CCCCC(=O)Nc1ccc(-c2ccc3ncn(CCC)c(=O)c3c2)cn1,binding,,competition with immobilised ligand,0.5 µM,remaining binding,99%
C1=C/COCc2cc(ccc2OCCN2CCCC2)Nc2nccc(n2)-c2cccc(c2)COC/1,cell-free assay,,,0.1 µM,remaining signal,89%
Cc1ccc(NC(=O)c2ccnc(C(F)(F)F)c2)cc1-c1cc(OCCO)nc(N2CCOCC2)c1,binding,,competition with immobilised ligand,1 µM,remaining binding,21%
